Experimental data: ChEMBL document CHEMBL1275590, “Novel arylimidamides for treatment of visceral leishmaniasis” (Antimicrob Agents Chemother, 2010)

Experiments:
Leishmania donovani [1] = assay: Antileishmanial activity against […] Leishmania donovani AG83-S infected in mouse J774 macrophage; type: functional, organism-based
Mus musculus [2] = assay: Renal toxicity in BALB/c mouse assessed as blood urea nitrogen level in serum at 150 mg/kg/day, po administered for five days (Rvb= 29 mg/dl); type: organism-based; parameters: route oral; details: in vivo
In short: (§1)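 Female BALB/c mice (n = 5 per dose), dosed once daily for 5 consecutive days p.o. (20 ml/kg) or i.v. (10 ml/kg) with compound in sterile water, prepared fresh daily under yellow light. Vehicle controls n = 5 per route. Clinical observations, body weights, serum chemistry and hematology on day 6 before necropsy; histopathology of formalin-fixed tissues. Chemistry analysed by one-way ANOVA with Dunnett's posttest.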

Mus musculus [3] = assay: Hepatotoxicity in BALB/c mouse assessed as ALT level in serum at 20 mg/kg/day, iv administered for five days (Rvb= 34 U/L); type: toxicity, organism-based; parameters: route intravenous; details: in vivo
[4] = Half life in rat liver microsome by HPLC-MS/MS analysis in presence of 0.1 uM NADPH; type: ADME; details: liver microsomes
In short: (§2)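 Pooled liver microsomes (human, mouse, rat) with NADPH. Substrate added from DMSO to final 0.1, 1.0 or 10 μM, with 0.5% (vol/vol) organic solvent. Incubated at 37°C for up to 60 min. Stopped with 2 volumes of 7:1 methanol-water containing 0.1% TFA and 30 nM internal standard, then centrifuged. Remaining substrate was measured by HPLC-MS/MS, and t1/2 was obtained by one-phase exponential decay fit (t1/2 = 0.693/k).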

Leishmania donovani [5] = assay: Antileishmanial activity against Leishmania donovani WR378 infected in golden Syrian hamster assessed as reduction in spleen parasitemia at 50 mg/kg/day, po administered for five days; type: functional; details: 120 h
In short: (§3)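 11-day golden hamster VL model adapted from an 8-day method, using L. donovani WR378 metacyclic promastigotes. Dosing was oral, once daily for 5 days. Animals were euthanized on day 11 post-infection. Liver, spleen and femoral bone marrow (flushed with Schneider's medium) were harvested.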

Leishmania amazonensis = assay: Antileishmanial activity against intracellular Leishmania amazonensis amastigotes; type: functional, organism-based
[6] = Cmax in Swiss Webster mouse at 1 mg/kg, iv by HPLC-MS/MS analysis; type: ADME, organism-based; parameters: dose 1 mg/kg, route intravenous; details: in vivo
In short: (§4)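 Male Swiss Webster mice, n = 3 per time point. For i.v., the compound was dissolved in sterile water, diluted 1:1 with 2× saline, and given as a tail-vein bolus over ~10–20 s. For p.o., it was given by gavage in sterile water. Dose volume was 5 ml/kg. Terminal plasma was taken from 5 min to 72 h and measured by HPLC-MS/MS (calibration 2.5–10,000 nM). Parameters came from noncompartmental analysis.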

Mus musculus [7] = assay: Hepatotoxicity in BALB/c mouse assessed as ALT level in serum at 100 mg/kg/day, po administered for five days (Rvb= 36 U/L); type: toxicity, organism-based; parameters: route oral; details: in vivo
[8] = Clearance in Swiss Webster mouse at 1 mg/kg, iv by HPLC-MS/MS analysis; type: ADME, organism-based; parameters: dose 1 mg/kg, route intravenous; details: in vivo; in short: as §4
[9] = Volume of distribution in Swiss Webster mouse at 1 mg/kg, iv by HPLC-MS/MS analysis; type: ADME, organism-based; parameters: dose 1 mg/kg, route intravenous; details: in vivo
In short: (§5)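 Male Swiss Webster mice (n = 3 per time point), single dose by oral gavage (sterile water solution) or tail-vein bolus i.v. (water diluted 1:1 with 2× saline, over ~10–20 s); dose volume 5 ml/kg. Terminal blood sampled from 5 min to 72 h postdose; plasma quantified by HPLC-MS/MS (positive-ion SRM). Noncompartmental analysis gave Cmax, Tmax, AUC0-∞, CL, Vss; bioavailability from p.o. versus i.v. exposure.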

[10] = Half life in rat liver microsome by HPLC-MS/MS analysis in presence of 1 uM NADPH; type: ADME; details: liver microsomes; in short: as §2
Mus musculus [11] = assay: Hepatotoxicity in BALB/c mouse assessed as alkaline phosphatase in serum at 150 mg/kg/day, po administered for five days (Rvb= 129 U/L); type: toxicity, organism-based; parameters: route oral; details: in vivo
Mus musculus [12] = assay: Renal toxicity in BALB/c mouse assessed as phosphorus level in serum at 50 mg/kg/day, po administered for five days (Rvb= 5.3 mg/dl); type: organism-based; parameters: route oral; details: in vivo; in short: as §1
[13] = Half life in Swiss Webster mouse at 5 mg/kg, iv by HPLC-MS/MS analysis; type: ADME, organism-based; parameters: dose 5 mg/kg, route intravenous; details: in vivo; in short: as §4
[14] = Half life in golden Syrian hamster liver microsome by HPLC-MS/MS analysis in presence of 10 uM NADPH; type: ADME, Mesocricetus auratus; details: liver microsomes
In short: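 Pooled liver microsomes with NADPH. Substrate at final 0.1, 1.0 and 10 μM with 0.5% DMSO, incubated up to 60 min at 37°C. Reactions were stopped with 7:1 methanol-water containing 0.1% TFA and 30 nM internal standard. Remaining substrate was measured by HPLC-MS/MS, and t1/2 came from a one-phase exponential decay fit.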

Leishmania donovani [15] = assay: Antileishmanial activity against intracellular Leishmania donovani LV82 amastigotes infected in CD-1 mouse peritoneal macrophage; type: functional, organism-based
In short: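 CD-1 mouse peritoneal macrophages, 5 × 10^4 cells/well in RPMI 1640 + 10% heat-inactivated FBS, adhered overnight. Infected overnight with stationary-phase LV82 promastigotes (5:1 parasite:macrophage), 37°C, 5% CO2. Medium then replaced with compound or vehicle for 72 h at 37°C. Methanol-fixed, Giemsa-stained; % infected macrophages counted at ×1,000. IC50 by four-parameter logistic nonlinear regression.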

Mus musculus [16] = assay: Hepatotoxicity in BALB/c mouse assessed as phosphorus level in serum at 25 mg/kg/day, po administered for five days (Rvb= 5.3 mg/dl); type: toxicity, organism-based; parameters: route oral; details: in vivo
Leishmania donovani [17] = assay: Antileishmanial activity against antimony resistant Leishmania donovani MC4-R infected in mouse J774 macrophage; type: functional, organism-based
Leishmania donovani [18] = assay: Antileishmanial activity against Leishmania donovani WR378 infected in golden Syrian hamster assessed as reduction in bone marrow parasitemia at 30 mg/kg/day, po administered for five days; type: functional; details: 120 h; in short: as §3
Mus musculus [19] = assay: Renal toxicity in BALB/c mouse assessed as blood urea nitrogen level in serum at 25 mg/kg/day, po administered for five days (Rvb= 29 mg/dl); type: organism-based; parameters: route oral; details: in vivo; in short: as §1
Mus musculus [20] = assay: Volume of distribution in Swiss Webster mouse at 16.5 mg/kg, po by HPLC-MS/MS analysis; type: ADME, organism-based; parameters: dose 16.5 mg/kg, route oral; details: in vivo
In short: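 Male Swiss Webster mice (n = 3 per time point) got a single oral gavage dose in sterile water, 5 ml/kg. The 5 mM formulation was a clear solution; the 20 and 40 mM formulations were gelatinous. Terminal blood was collected from 5 min to 72 h postdose, and plasma was analysed by HPLC-MS/MS. Volume of distribution came from noncompartmental analysis.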

[21] = Tmax in Swiss Webster mouse at 16.5 mg/kg, po by HPLC-MS/MS analysis; type: ADME, organism-based; parameters: dose 16.5 mg/kg, route oral; details: in vivo; in short: as §5
[22] = Tmax in Swiss Webster mouse at 66 mg/kg, po by HPLC-MS/MS analysis; type: ADME, organism-based; parameters: dose 66 mg/kg, route oral; details: in vivo; in short: as §5
Mus musculus [23] = assay: AUC (0 to infinity) in Swiss Webster mouse at 16.5 mg/kg, po by HPLC-MS/MS analysis; type: ADME, organism-based, Plasma; parameters: time infinity, dose 16.5 mg/kg, route oral; details: in vivo; in short: as §4
[24] = Half life in Swiss Webster mouse at 131 mg/kg, po by HPLC-MS/MS analysis; type: ADME, organism-based; parameters: dose 131 mg/kg, route oral; details: in vivo; in short: as §4
[25] = Oral bioavailability in Swiss Webster mouse at 66 mg/kg by HPLC-MS/MS analysis; type: ADME, organism-based; details: in vivo; in short: as §5

Q: Which results are given for `CC(C)Oc1cc(NC(=N)c2ccccn2)ccc1-c1ccc(-c2ccc(NC(=N)c3ccccn3)cc2OC(C)C)o1`?
A: IC50 (Leishmania donovani [1]): 90 nM; Activity (Mus musculus [2]): 29 U/L; Activity (Mus musculus [3]): 50 U/L; half-life [4]: 1.6 h; inhibition in vivo at 50 mg/kg/day (Leishmania donovani [5]): 74%; IC50 (Leishmania amazonensis): 87 nM; Cmax [6]: 1090 nM; Activity (Mus musculus [7]): 34 U/L; clearance [8]: 9.9 mL/min/kg; Vd [9]: 14 L/kg; half-life [10]: > 2 h; Activity (Mus musculus [11]): 142 U/L; Activity (Mus musculus [12]): 8.3 mg/dL; half-life [13]: 24 h; half-life [14]: > 2 h; IC50 (Leishmania donovani [15]): 2800 nM; Activity (Mus musculus [16]): 7 mg/dL; IC50 (Leishmania donovani [17]): 76 nM; inhibition in vivo at 30 mg/kg/day (Leishmania donovani [18]): 24%; Activity (Mus musculus [19]): 27 mg/dL

Q: Which IC50 (Leishmania donovani [1]) does the source give for `CCOc1cc(NC(=N)c2ccccn2)ccc1-c1ccc(-c2ccc(NC(=N)c3ccccn3)cc2OCC)o1` here?
A: The IC50 was 130 nM.

Q: What about the Activity (Mus musculus [3]) of the same molecule?
A: The Activity was 57 U/L.

Q: And the half-life [4]?
A: Its half-life is 1.33 h.

Q: What about the Vd (Mus musculus [20]) of the same molecule?
A: Its Vd is 57 L/kg.

Q: What about the Tmax [21] of the same molecule?
A: Its Tmax is 2 h.

Q: What about the IC50 (Leishmania amazonensis) of the same molecule?
A: Its IC50 is 120 nM.

Q: What about the Tmax [22] of the same molecule?
A: The Tmax was 2 h.

Q: What about the Cmax [6] of the same molecule?
A: The Cmax was 370 nM.

Q: And the clearance [8]?
A: The clearance was 45 mL/min/kg.

Q: And the Vd [9]?
A: Its Vd is 36 L/kg.

Q: What about the AUC (Mus musculus [23]) of the same molecule?
A: Its AUC is 0.5 µM·h.

Q: What about the half-life [10] of the same molecule?
A: The half-life was greater than 2 h.

Q: And the Activity (Mus musculus [12])?
A: The Activity was 7.2 mg/dL.

Q: What about the half-life [14] of the same molecule?
A: Its half-life is greater than 2 h.

Q: And the half-life [24]?
A: The half-life was 32 h.

Q: What about the IC50 (Leishmania donovani [15]) of the same molecule?
A: Its IC50 is 4500 nM.

Q: What about the Activity (Mus musculus [16]) of the same molecule?
A: Its Activity is 6.9 mg/dL.

Q: What about the IC50 (Leishmania donovani [17]) of the same molecule?
A: The IC50 was 150 nM.

Q: What about the bioavailability [25] of the same molecule?
A: Its bioavailability is 9.3%.

Q: What about the Activity (Mus musculus [19]) of the same molecule?
A: Its Activity is 29 mg/dL.
